Results taken from ChEMBL document CHEMBL3085705, “Design, chemical synthesis of 3-(9H-fluoren-9-yl)pyrrolidine-2,5-dione derivatives and biological activity against enoyl-ACP reductase (InhA) and Mycobacterium tuberculosis” (2013).

Assays:
Format in all cases: functional
[1] = system: Mycobacterium tuberculosis; test: Antimicrobial activity against streptomycin, isoniazid, rifampicin, ethambutol, pyrazinamide and ethionammide-resistant Mycobacterium tuberculosis clinical isolate by two-fold serial dilution method
Method in brief: (§1)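 Compounds dissolved in DMSO. Single colony grown in Middlebrook 7H9 with 0.05% Tween 80 and 10% OADC at 37 °C, no shaking, to ~10^8 CFU/mL (OD600 0.8–1.0). Diluted to ~10^7 CFU/mL; 1 μL streaked onto 7H11 agar (0.5% glycerol, 10% OADC) with two-fold serial compound dilutions. MIC is the lowest concentration inhibiting growth. Repeated three times.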

[2] = system: Mycobacterium tuberculosis; test: Antimicrobial activity against streptomycin, isoniazid, rifampicin, ethambutol, pyrazinamide, ethionammide and capreomicinl-resistant Mycobacterium tuberculosis clinical isolate by two-fold serial dilution method; method in brief: as §1
[3] = system: Mycobacterium tuberculosis; test: Antimicrobial activity against streptomycin, isoniazid, rifampicin and ethambutol-resistant Mycobacterium tuberculosis clinical isolate by two-fold serial dilution method; method in brief: as §1

Measured: MIC

O=C(CC(C(=O)O)C1c2ccccc2-c2ccccc21)Nc1cc(Cl)cc(Cl)c1 (stereo not drawn)
4.7 µM: [1] | [2] | [3]
